Results from ChEMBL document CHEMBL3232870, “Discovery of 3-(4-methanesulfonylphenoxy)-N-[1-(2-methoxy-ethoxymethyl)-1H-pyrazol-3-yl]-5-(3-methylpyridin-2-yl)-benzamide as a novel glucokinase activator (GKA) for the treatment of type 2 diabetes mellitus” (Bioorg Med Chem, 2014).
Values after ≈ are worked out from the molar mass of the structure shown.

How the values were obtained:
Salmonella typhimurium [1] = assay: Genotoxicity in Salmonella typhimurium TA100 assessed as increase in number of revertants at 1.5 to 5000 ug/plate by Ames test in presence of S9 fraction; assay type: toxicity, organism-based; conditions: salmonella enterica subsp. enterica serovar typhimurium
Procedure, shortened: (§1)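 Ames reverse mutation test by direct plate incorporation in S. typhimurium TA98 and TA100, with or without Aroclor 1254-induced rat liver S9 mix. Compound in DMSO at 1.5–5000 µg/plate, plated in top agar, incubated 37 °C for about 50 h, then revertant colonies counted. Plates were checked for precipitation and cytotoxicity. A positive was a reproducible, dose-related increase in revertants of more than 2-fold.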

Salmonella typhimurium [2] = assay: Genotoxicity in Salmonella typhimurium TA100 assessed as increase in number of revertants at 1.5 to 5000 ug/plate by Ames test in absence of S9 fraction; assay type: toxicity, organism-based; conditions: salmonella enterica subsp. enterica serovar typhimurium; procedure, shortened: as §1
Mus musculus [3] = assay: Toxicity in fasting C57BL/J6 mouse assessed as glucose level at 50 mg/kg, po measured after 60 mins; assay type: organism-based; set-up: dose 50 mg/kg, route oral; conditions: in vivo, 1 h
Procedure, shortened: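 Eight-week-old male C57BL/6 mice were fasted 6 h with free access to water, then dosed orally with compound or 0.5% methylcellulose vehicle, with no glucose challenge. Blood glucose was followed up to 360 min, n = 6 per group.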

Salmonella typhimurium [4] = assay: Cytotoxicity in Salmonella typhimurium TA98 at 1.5 to 5000 ug/plate in absence of S9 fraction; assay type: organism-based; conditions: salmonella enterica subsp. enterica serovar typhimurium; procedure, shortened: as §1
[5] = Volume of distribution at steady state in Sprague-Dawley rat at 3 mg/kg, iv and 10 mg/kg, po; assay type: ADME, organism-based; conditions: in vivo, read-out: Vdss
Procedure, shortened: (§2)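 Male ICR mice and 7-week-old SD rats received a 3 mg/kg iv bolus or a 10 mg/kg oral gavage dose. Plasma was precipitated with 2 volumes of acetonitrile and analysed by HPLC. Parameters came from noncompartmental analysis.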

[6] = Mean residence time in Sprague-Dawley rat at 3 mg/kg, iv and 10 mg/kg, po; assay type: ADME, organism-based; conditions: in vivo; procedure, shortened: as §2
[7] = Elimination half life in Sprague-Dawley rat at 3 mg/kg, iv and 10 mg/kg, po; assay type: ADME, organism-based; conditions: in vivo, read-out: beta t1/2 (converted)
Procedure, shortened: (§3)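 Male ICR mice and 7-week-old SD rats received a 3 mg/kg intravenous bolus or a 10 mg/kg oral gavage dose. Plasma was deproteinized with acetonitrile (2 volumes) and compound measured by HPLC. Parameters came from noncompartmental analysis.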

[8] = AUC in ICR mouse at 3 mg/kg, iv and 10 mg/kg, po; assay type: ADME, organism-based; conditions: plasma; procedure, shortened: as §3
[9] = AUC in Sprague-Dawley rat at 3 mg/kg, iv and 10 mg/kg, po; assay type: ADME, organism-based; conditions: plasma; procedure, shortened: as §3
[10] = Cmax in ICR mouse at 3 mg/kg, iv and 10 mg/kg, po; assay type: ADME, organism-based; conditions: in vivo; procedure, shortened: as §3
[11] = Tmax in ICR mouse at 3 mg/kg, iv and 10 mg/kg, po; assay type: ADME, organism-based; conditions: in vivo; procedure, shortened: as §2
[12] = Oral bioavailability in Sprague-Dawley rat at 10 mg/kg; assay type: ADME, organism-based; conditions: in vivo; procedure, shortened: as §2
[13] = Cmax in male Sprague-Dawley rat at 250 mg/kg, po measured on day 14; assay type: ADME, organism-based; set-up: dose 250 mg/kg, route oral; conditions: in vivo
Procedure, shortened: (§4)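 Sprague–Dawley rats, 5 weeks old at arrival, both sexes. Given the compound by oral gavage once daily for 14 days at 0, 250, 500 or 1000 mg/kg/day, with 0.5% methylcellulose as vehicle. Toxicokinetic parameters were determined on Day 1 and Day 14.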

[14] = Cmax in male Sprague-Dawley rat at 1000 mg/kg, po measured on day 1; assay type: ADME, organism-based; set-up: dose 1000 mg/kg, route oral; conditions: in vivo; procedure, shortened: as §4
[15] = Cmax in female Sprague-Dawley rat at 500 mg/kg, po measured on day 1; assay type: ADME, organism-based; set-up: dose 500 mg/kg, route oral; conditions: in vivo; procedure, shortened: as §4
[16] = Cmax in female Sprague-Dawley rat at 500 mg/kg, po measured on day 14; assay type: ADME, organism-based; set-up: dose 500 mg/kg, route oral; conditions: in vivo; procedure, shortened: as §4
[17] = Cmax in female Sprague-Dawley rat at 1000 mg/kg, po measured on day 1; assay type: ADME, organism-based; set-up: dose 1000 mg/kg, route oral; conditions: in vivo; procedure, shortened: as §4
[18] = Cmax in female Sprague-Dawley rat at 1000 mg/kg, po measured on day 14; assay type: ADME, organism-based; set-up: dose 1000 mg/kg, route oral; conditions: in vivo; procedure, shortened: as §4
[19] = Tmax in male Sprague-Dawley rat at 250 mg/kg, po measured on day 1; assay type: ADME, organism-based; set-up: dose 250 mg/kg, route oral; conditions: in vivo
Procedure, shortened: (§5)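 Sprague–Dawley rats of both sexes, 5 weeks old at arrival, received daily oral gavage at 0, 250, 500 or 1000 mg/kg/day for 14 days. Vehicle was 0.5% methylcellulose at 10 mL/kg. Toxicokinetics were taken on Day 1 and Day 14. Necropsy was by Day 15. Testis was fixed in modified Davidson's fixative, paraffin-sectioned and H&E-stained, with histopathology on control and high-dose groups only.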

[20] = Tmax in male Sprague-Dawley rat at 500 mg/kg, po measured on day 14; assay type: ADME, organism-based; set-up: dose 500 mg/kg, route oral; conditions: in vivo; procedure, shortened: as §5
[21] = Tmax in male Sprague-Dawley rat at 1000 mg/kg, po measured on day 14; assay type: ADME, organism-based; set-up: dose 1000 mg/kg, route oral; conditions: in vivo; procedure, shortened: as §5
[22] = Tmax in female Sprague-Dawley rat at 250 mg/kg, po measured on day 14; assay type: ADME, organism-based; set-up: dose 250 mg/kg, route oral; conditions: in vivo; procedure, shortened: as §5
[23] = Tmax in female Sprague-Dawley rat at 500 mg/kg, po measured on day 1; assay type: ADME, organism-based; set-up: dose 500 mg/kg, route oral; conditions: in vivo; procedure, shortened: as §5
[24] = Tmax in female Sprague-Dawley rat at 500 mg/kg, po measured on day 14; assay type: ADME, organism-based; set-up: dose 500 mg/kg, route oral; conditions: in vivo; procedure, shortened: as §5
[25] = Tmax in female Sprague-Dawley rat at 1000 mg/kg, po measured on day 14; assay type: ADME, organism-based; set-up: dose 1000 mg/kg, route oral; conditions: in vivo; procedure, shortened: as §5
[26] = AUC (0 to t) in male Sprague-Dawley rat at 500 mg/kg, po measured on day 14; assay type: ADME, organism-based; set-up: dose 500 mg/kg, route oral; conditions: plasma; procedure, shortened: as §4
[27] = AUC (0 to t) in female Sprague-Dawley rat at 500 mg/kg, po measured on day 1; assay type: ADME, organism-based; set-up: dose 500 mg/kg, route oral; conditions: plasma; procedure, shortened: as §4
[28] = AUC (0 to t) in female Sprague-Dawley rat at 500 mg/kg, po measured on day 14; assay type: ADME, organism-based; set-up: dose 500 mg/kg, route oral; conditions: plasma; procedure, shortened: as §4
Rattus norvegicus = assay: Toxicity in Sprague-Dawley rat assessed as multinucleated giant cells in testis at 250 to 1000 mg/kg, po by hematoxylin and eosin staining-based microscopy; assay type: organism-based; set-up: dose 250-1000 mg/kg, route oral; conditions: in vivo; procedure, shortened: as §5
Salmonella typhimurium [29] = assay: Genotoxicity in Salmonella typhimurium TA98 assessed as increase in number of revertants at 1.5 to 5000 ug/plate by Ames test in presence of S9 fraction; assay type: toxicity, organism-based; conditions: salmonella enterica subsp. enterica serovar typhimurium; procedure, shortened: as §1
MIN6 = assay: Increase in 11 mM glucose-stimulated insulin secretion in mouse MIN6 cells measured for 1 hr by ELISA; assay type: functional
Cytochrome P450 3A4 = Cytochrome P450 3A4 (Homo sapiens, UniProt P08684); assay: Induction of CYP3A4 in human liver microsomes up to 25 to 50 uM; assay type: ADME
Cytochrome P450 2C9 = Cytochrome P450 2C9 (Homo sapiens, UniProt P11712); assay: Inhibition of CYP2C9 in human liver microsomes; assay type: ADME
Procedure, shortened: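 Pooled human liver microsomes at 0.25 mg/mL, each with a CYP-selective substrate and test compound up to 25 µM, preincubated at 37 °C. It is stopped on ice with ice-cold acetonitrile and centrifuged, and the supernatant is analysed by LC–MS/MS.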

Mus musculus [30] = assay: Toxicity in C57BL/J6 db/db mouse assessed as effect on body weight at 50 mg/kg, po; assay type: organism-based; set-up: dose 50 mg/kg, route oral; conditions: in vivo
[31] = Aqueous solubility of the compound in phosphate buffer at pH 7.4; assay type: physicochemical
Mus musculus [32] = assay: Toxicity in C57BL/J6 mouse assessed as hypoglycemia at 150 mg/kg, po; conditions: in vivo
Mus musculus [33] = assay: Toxicity in C57BL/J6 db/db mouse assessed as effect on serum lipids at 30 to 100 mg/kg, po; conditions: in vivo

Sequence of Cytochrome P450 3A4 (P08684 whole entry): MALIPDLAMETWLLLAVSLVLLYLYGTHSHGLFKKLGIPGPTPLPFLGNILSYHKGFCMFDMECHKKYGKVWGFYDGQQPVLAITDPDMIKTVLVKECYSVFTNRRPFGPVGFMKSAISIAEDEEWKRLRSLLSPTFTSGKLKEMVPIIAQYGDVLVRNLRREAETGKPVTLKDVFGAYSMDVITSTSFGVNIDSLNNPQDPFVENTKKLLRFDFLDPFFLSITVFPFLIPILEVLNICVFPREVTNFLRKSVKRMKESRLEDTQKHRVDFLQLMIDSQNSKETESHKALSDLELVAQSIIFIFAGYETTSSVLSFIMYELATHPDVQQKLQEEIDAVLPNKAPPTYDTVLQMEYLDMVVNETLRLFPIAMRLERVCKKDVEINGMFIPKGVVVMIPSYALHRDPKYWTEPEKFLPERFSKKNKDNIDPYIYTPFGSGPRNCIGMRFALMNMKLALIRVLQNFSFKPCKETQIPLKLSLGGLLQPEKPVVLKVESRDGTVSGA
Sequence of Cytochrome P450 2C9 (P11712 whole entry): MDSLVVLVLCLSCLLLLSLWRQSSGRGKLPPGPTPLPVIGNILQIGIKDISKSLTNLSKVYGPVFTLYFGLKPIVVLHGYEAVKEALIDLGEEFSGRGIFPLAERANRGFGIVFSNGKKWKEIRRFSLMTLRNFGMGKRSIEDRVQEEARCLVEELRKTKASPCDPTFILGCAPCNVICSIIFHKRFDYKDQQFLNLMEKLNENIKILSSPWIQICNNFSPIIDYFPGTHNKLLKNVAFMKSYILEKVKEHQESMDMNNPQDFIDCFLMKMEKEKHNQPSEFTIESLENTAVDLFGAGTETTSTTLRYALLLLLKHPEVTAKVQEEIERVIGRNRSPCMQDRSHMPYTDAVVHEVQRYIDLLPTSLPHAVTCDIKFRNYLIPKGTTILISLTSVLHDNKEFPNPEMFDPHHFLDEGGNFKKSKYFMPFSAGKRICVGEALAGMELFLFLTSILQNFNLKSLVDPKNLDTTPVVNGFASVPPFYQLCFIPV

COCCOCn1ccc(NC(=O)c2cc(Oc3ccc(S(C)(=O)=O)cc3)cc(-c3ncccc3C)c2)n1
Activity (Salmonella typhimurium [1]): Non-toxic | Activity (Salmonella typhimurium [2]): Non-toxic | Activity (Mus musculus [3]): > 60 mg/dL | Activity (Salmonella typhimurium [4]): Non-toxic | Vd [5]: 0.21 L/kg | MRT [6]: 0.37 h | half-life [7]: 0.3 h | AUC [8]: 11900 ng·h/mL | AUC [9]: 3800 ng·h/mL | Cmax [10]: 11700 ng/mL | Tmax [11]: 0.25 h | bioavailability [12]: 22% | Cmax [13]: 1820 ng/mL | Cmax [14]: 4250 ng/mL | Cmax [15]: 4300 ng/mL | Cmax [16]: 3920 ng/mL | Cmax [17]: 7590 ng/mL | Cmax [18]: 5210 ng/mL | Tmax [19]: 2.7 h | Tmax [20]: 3 h | Tmax [21]: 5 h | Tmax [22]: 1.3 h | Tmax [23]: 3.3 h | Tmax [24]: 1.3 h | Tmax [25]: 2.7 h | AUC(0-t) [26]: 13600 ng·h/mL | AUC(0-t) [27]: 19800 ng·h/mL | AUC(0-t) [28]: 16300 ng·h/mL | Activity (Rattus norvegicus): Non-toxic | Activity (Salmonella typhimurium [29]): Non-toxic | fold change (FC) (MIN6): 9 | Activity (Cytochrome P450 3A4): Not Active | IC50 (Cytochrome P450 2C9): 5.2 µM | Activity (Mus musculus [30]): Non-toxic | solubility [31]: 122 µM (≈ 65.5 µg/mL) | Activity (Mus musculus [32]): Non-toxic | Activity (Mus musculus [33]): Non-toxic
